Measured values from ChEMBL document CHEMBL4304743, “Discovery of ( E)- N1-(3-Fluorophenyl)- N3-(3-(2-(pyridin-2-yl)vinyl)-1 H-indazol-6-yl)malonamide (CHMFL-KIT-033) as a Novel c-KIT T670I Mutant Selective Kinase Inhibitor for Gastrointestinal Stromal Tumors (GISTs)” (J Med Chem, 2019).

What was measured:
[1] = Antiproliferative activity in mouse BAF3 cells after 72 hrs by CCK8 assay; assay type: cell-based
Summary of the method: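 IL-3-independent BaF3 cells carrying tel-c-KIT constructs, grown in RPMI 1640 with 10% FBS. Cells at 1.5-5 × 10^4 cells/mL mixed directly with serial compound dilutions, 72 h at 37 °C, 5% CO2. CCK-8 read-out at 450 nm, normalized to DMSO; GI50 by curve fitting.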

[2] = target: Mast/stem cell growth factor receptor Kit (Homo sapiens, UniProt P10721); test: Inhibition of wild type TEL fused c-KIT (unknown origin) transfected in mouse BAF3 cells assessed as growth inhibition after 72 hrs by CCK8 assay; assay type: cell-based; conditions: baf3, 72 h
Sequence of Mast/stem cell growth factor receptor Kit (P10721 whole entry, the tested form may be a part): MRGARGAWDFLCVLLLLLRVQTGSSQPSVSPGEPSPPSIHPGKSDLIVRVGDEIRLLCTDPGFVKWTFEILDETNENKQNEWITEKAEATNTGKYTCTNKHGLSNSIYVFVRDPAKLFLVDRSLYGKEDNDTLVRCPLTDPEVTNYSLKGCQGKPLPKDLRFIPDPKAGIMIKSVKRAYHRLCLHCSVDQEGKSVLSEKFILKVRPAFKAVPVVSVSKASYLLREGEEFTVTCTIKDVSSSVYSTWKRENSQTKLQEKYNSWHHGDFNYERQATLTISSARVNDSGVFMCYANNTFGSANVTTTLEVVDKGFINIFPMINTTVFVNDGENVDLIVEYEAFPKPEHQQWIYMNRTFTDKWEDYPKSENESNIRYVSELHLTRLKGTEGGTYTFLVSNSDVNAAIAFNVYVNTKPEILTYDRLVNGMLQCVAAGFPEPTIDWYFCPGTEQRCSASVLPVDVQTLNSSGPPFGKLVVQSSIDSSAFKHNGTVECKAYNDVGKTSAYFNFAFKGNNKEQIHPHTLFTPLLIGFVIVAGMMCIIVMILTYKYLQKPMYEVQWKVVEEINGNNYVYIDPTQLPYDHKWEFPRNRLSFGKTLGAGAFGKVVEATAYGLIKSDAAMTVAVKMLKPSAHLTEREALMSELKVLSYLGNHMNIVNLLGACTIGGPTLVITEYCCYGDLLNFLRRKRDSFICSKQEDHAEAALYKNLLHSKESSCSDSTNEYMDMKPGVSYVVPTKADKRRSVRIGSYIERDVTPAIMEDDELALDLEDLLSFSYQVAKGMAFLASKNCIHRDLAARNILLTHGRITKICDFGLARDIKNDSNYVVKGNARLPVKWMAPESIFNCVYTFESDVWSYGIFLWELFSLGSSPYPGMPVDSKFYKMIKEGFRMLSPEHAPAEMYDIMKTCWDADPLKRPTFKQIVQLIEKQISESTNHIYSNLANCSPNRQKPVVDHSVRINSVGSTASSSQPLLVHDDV
Summary of the method: (§1)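 IL-3 independent BaF3 cells stably expressing tel-c-KIT wt or tel-c-KIT T670I, grown in RPMI 1640 with 10% FBS, 2% L-glutamine, 37 °C, 5% CO2. Suspension cells at 1.5 to 5 × 10^4 cells/mL mixed with serial compound dilutions and incubated 72 h. Viability read by CCK-8 absorbance at 450 nm, normalized to DMSO; GI50 from curve fit. Selectivity is wt GI50 over T670I GI50.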

[3] = system: Mast/stem cell growth factor receptor Kit (Homo sapiens), P10721 [T670I]; test: Inhibition of TEL fused c-KIT T670I mutant (unknown origin) transfected in mouse BAF3 cells assessed as growth inhibition after 72 hrs by CCK8 assay; assay type: cell-based
Sequence of Mast/stem cell growth factor receptor Kit (Homo sapiens), P10721 [T670I] (P10721 whole entry T670I, the tested form may be a part): as the sequence (P10721 whole entry, the tested form may be a part) above, with T670I counted along it
Summary of the method: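 Tel-c-KIT-transformed BaF3 lines (IL-3 independent) kept in RPMI 1640 with 10% FBS, 2% L-glutamine and pen/strep. Cells at 1.5 to 5 × 10^4 cells/mL mixed with graded compound and incubated 72 h at 37 °C, 5% CO2. Viability by CCK-8 absorbance at 450 nm, normalized to DMSO. GI50 from dose–response fit.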

[4] = Selectivity ratio, ratio of inhibition of wild type TEL fused c-KIT (unknown origin) transfected in mouse BAF3 cells assessed as growth inhibition to inhibition of TEL fused c-KIT T670I mutant (unknown origin) transfected in mouse BAF3 cells assessed as growth inhibition; set-up: species or system Homo sapiens; summary of the method: as §1

| SMILES | GI50 [2] [nM] | GI50 [3] [nM] | GI50 at 72 h [1] [µM] | RatioGI50 [4] |
| --- | --- | --- | --- | --- |
| O=C(CC(=O)Nc1ccc2c(/C=C/c3ccccn3)n[nH]c2c1)Nc1ccccc1 | 2220 | 117 | 6.72 | 19 |
| O=C(CC(=O)Nc1ccc2cn[nH]c2c1)Nc1ccc(Cl)c(C(F)(F)F)c1 | > 10000 | 2670 | > 10 | – |
| CNC(=O)c1cncc(-c2n[nH]c3cc(NC(=O)CC(=O)Nc4ccc(Cl)c(C(F)(F)F)c4)ccc23)c1 | > 10000 | 4840 | > 10 | – |
| CNC(=O)c1ccc(-c2n[nH]c3cc(NC(=O)CC(=O)Nc4ccc(Cl)c(C(F)(F)F)c4)ccc23)cc1 | 338 | 57 | > 10 | 6 |
| O=C(CC(=O)Nc1ccc2c(/C=C/c3ccccn3)n[nH]c2c1)Nc1cc(F)cc(F)c1 | 1870 | 399 | 4.24 | – |
| COc1cccc(NC(=O)CC(=O)Nc2ccc3c(/C=C/c4ccccn4)n[nH]c3c2)c1 | 2740 | 234 | > 10 | – |
| Cc1n[nH]c2cc(NC(=O)CC(=O)Nc3ccc(Cl)c(C(F)(F)F)c3)ccc12 | > 10000 | 1880 | > 10 | – |
| O=C(Nc1ccc2c(/C=C/c3ccccn3)n[nH]c2c1)c1ccc(Cl)c(C(F)(F)F)c1 | 2970 | 1710 | 1.71 | – |
| O=C(CC(=O)Nc1ccc2c(-c3cccnc3)n[nH]c2c1)Nc1ccc(Cl)c(C(F)(F)F)c1 | 320 | 45 | > 10 | 7 - 15 |
| CN1CCN(c2cccc(NC(=O)CC(=O)Nc3ccc4c(/C=C/c5ccccn5)n[nH]c4c3)c2)CC1 | > 10000 | 6170 | > 10 | – |
| CN(C)c1cccc(NC(=O)CC(=O)Nc2ccc3c(/C=C/c4ccccn4)n[nH]c3c2)c1 | 3870 | 594 | > 10 | – |
| O=C(CC(=O)Nc1ccc2c(/C=C/c3ccccn3)n[nH]c2c1)Nc1cccc(C(F)(F)F)c1 | 216 | 86 | > 10 | – |
| O=C(CC(=O)Nc1c(F)c(F)c(F)c(F)c1F)Nc1ccc2c(/C=C/c3ccccn3)n[nH]c2c1 | 2950 | 1300 | 3.68 | – |
| O=C(Nc1ccc(Cl)c(C(F)(F)F)c1)Nc1ccc2c(/C=C/c3ccccn3)n[nH]c2c1 | 1600 | 1150 | 1.9 | – |
| O=C(CC(=O)Nc1ccc2c(/C=C/c3ccccn3)n[nH]c2c1)Nc1ccc(Cl)c(C(F)(F)F)c1 | 25 | 2 | 7.4 | 12 |
| O=C(CC(=O)Nc1cc(F)ccc1F)Nc1ccc2c(/C=C/c3ccccn3)n[nH]c2c1 | 3460 | 847 | 5.08 | – |
| CN1CCN(Cc2ccc(-c3n[nH]c4cc(NC(=O)CC(=O)Nc5ccc(Cl)c(C(F)(F)F)c5)ccc34)cc2)CC1 | 19 | 12 | 0.911 | – |
| Cn1cc(-c2n[nH]c3cc(NC(=O)CC(=O)Nc4ccc(Cl)c(C(F)(F)F)c4)ccc23)cn1 | 350 | 23 | > 10 | 7 - 15 |
| O=C(CC(=O)Nc1ccc2c(-c3cccc(F)c3)n[nH]c2c1)Nc1ccc(Cl)c(C(F)(F)F)c1 | 1120 | 179 | > 10 | – |

Continued, in another order:

| GI50 [2] [nM] | GI50 [3] [nM] | SMILES | GI50 at 72 h [1] [µM] | RatioGI50 [4] |
| --- | --- | --- | --- | --- |
| 1000 | 230 | O=C(Nc1ccc(Cl)c(C(F)(F)F)c1)C1(C(=O)Nc2ccc3c(/C=C/c4ccccn4)n[nH]c3c2)CC1 | > 10 | – |
| 943 | 113 | O=C(CC(=O)Nc1ccc2c(/C=C/c3ccccn3)n[nH]c2c1)Nc1cccc(Br)c1 | 6.09 | – |
| 1550 | 339 | NC(=O)c1cccc(-c2n[nH]c3cc(NC(=O)CC(=O)Nc4ccc(Cl)c(C(F)(F)F)c4)ccc23)c1 | > 10 | – |
| 5500 | 3180 | O=C(Cc1ccc(Cl)c(C(F)(F)F)c1)Nc1ccc2c(/C=C/c3ccccn3)n[nH]c2c1 | 3.79 | – |
| 25 | 12 | CN1CCN(c2ccc(-c3n[nH]c4cc(NC(=O)CC(=O)Nc5ccc(Cl)c(C(F)(F)F)c5)ccc34)cc2)CC1 | 1.35 | – |
| 2160 | 312 | O=C(CC(=O)Nc1ccccc1F)Nc1ccc2c(/C=C/c3ccccn3)n[nH]c2c1 | 5.09 | – |
| 923 | 111 | O=C(CC(=O)Nc1ccc2c(/C=C/c3ccccn3)n[nH]c2c1)Nc1cccc(Cl)c1 | 3.61 | – |
| 1430 | 170 | Cc1cccc(NC(=O)CC(=O)Nc2ccc3c(/C=C/c4ccccn4)n[nH]c3c2)c1 | > 10 | – |
| 183 | 59 | Cc1ccc(-c2n[nH]c3cc(NC(=O)CC(=O)Nc4ccc(Cl)c(C(F)(F)F)c4)ccc23)cn1 | 4.91 | – |
| 554 | 111 | O=C(CC(=O)Nc1ccc2c(/C=C/c3ccccn3)n[nH]c2c1)Nc1ccc(F)cc1 | 5.86 | – |
